Counter-ions that a name gives are not always drawn. Like-named read-outs stand apart in the source and are kept apart here.
How the values were obtained:
[1] = test system: newly transformed schistosomula (NTS); assay: In vitro screening of newly transformed schistosomula; assay type: cell-based, Schistosoma mansoni; conditions: 72 h, read-out: NTS EC50
Summary of the method: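 Cercariae shed from Biomphalaria glabrata under light for 4 h were mechanically transformed and kept in M199 with 5% FCS, antibiotic mastermix and pen./strep. at 37 °C, 5% CO2. 40–50 larvae per well were exposed to 10, 7.5, 5, 3.75, 2.5, 1 or 0.25 μM test compound, with DMSO (<1%) as control. Viability was scored visually at 24 and 72 h (0–3, 0.5 steps), and the assay was repeated once. Scores were normalized to vehicle, and EC50 came from a four- or two-parameter sigmoid least-squares fit.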

S. mansoni = assay: In vivo efficacy study in S. mansoni-infected mice; parameters: species or system Schistosoma mansoni; conditions: single oral gavage, 200 mg/kg (1) or 100 mg/kg (19); for Mean number of worms (SD): 21 days post-dosing
Summary of the method: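 Female NMRI mice (three weeks old, acclimatized one week) were each infected with 100 cercariae subcutaneously in the nuchal fold. At day 49 they received one oral gavage of test compound in Tween 80/ethanol (70:30, 10% of volume) plus tap water (sonicated, 35 °C); there were four mice per group and four untreated controls. Mice were killed 21 days post-dosing, and worms from mesenteric veins and liver were sexed, counted, and classed as dead or alive. Worm burden reduction was based on living worms versus controls, with a Kruskal-Wallis test.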

adult S. mansoni = assay: In vitro screening of adult S. mansoni worms, visual viability scoring; assay type: cell-based; conditions: Schistosoma mansoni, 72 h, read-out: Adult S. mansoni EC50
Summary of the method: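 Adult worms were recovered from mouse mesenteric veins at day 49 post-infection and held in RPMI 1640 with 5% FCS and antibiotics at 37 °C, 5% CO2. Two worm pairs per well were exposed to 40, 30, 20, 10, 7.5, 5, 2.5 or 1 μM test compound, with DMSO (<1%) as control. Viability was scored visually at 24 and 72 h (0–3, 0.5 steps). Duplicates, repeated once. Scores were normalized to vehicle, and EC50 came from a four-parameter sigmoid fit (two-parameter if not applicable).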

[2] = Metabolic stability assay in murine liver microsomes; assay type: in vitro ADME; conditions: for Microsomal stability t1/2: murine liver microsomes, 1 μM, 37 °C
Summary of the method: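 Test compound (1 μM) was incubated at 37 °C with mouse liver microsomes (0.5 mg/ml protein) in potassium phosphate buffer, pH 7.4, with 1.0 mM EDTA. Reactions were started with NADPH and quenched with ice-cold acetonitrile every 15 min up to 1 h. Depletion was followed by LC-MS/MS (ESI+, C18) against internal standards. A first-order exponential decay fit gave t1/2, and CLint was derived assuming hepatic blood flow of 90 ml/min/kg.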

P. falciparum D6 strain = assay: Antimalarial activity against P. falciparum D6 strain; assay type: cell-based, Plasmodium falciparum; conditions: among the 11 compounds most active against adult S. mansoni

| EC50 ([1]; Schistosoma mansoni) [µM] | Structure (SMILES) | EC50 (adult S. mansoni) [µM] | further results |
| --- | --- | --- | --- |
| 1.57 | N=C(N/N=C/c1ccnc2ccccc12)N/N=C/c1ccnc2ccccc12 [Compound 64, (E)-N'-((E)-quinolin-4-ylmethylene)-2-(quinolin-4-ylmethylene)hydrazine-1-carboximidhydrazide Hydrochloride] |  |  |
|  | N=C(NN=Cc1ccc(-c2ccccc2)cc1)NN=Cc1ccc(-c2ccccc2)cc1 [Compound 26, 2,2’-Bis[(4-diphenyl)methylene]carbonimidic Dihydrazide Hydrochloride] |  | EC50 ([1]; four- (a) or two-parameter (b) sigmoid fit): 4.43 µM |
| 6.23 | N=C(NN=Cc1ccc(C(F)(F)F)cc1)NN=Cc1ccc(C(F)(F)F)cc1 [Compound 12, 2,2’-Bis[(4-trifluoromethylphenyl)methylene]carbonimidic Dihydrazide Hydrochloride] |  |  |
| 2.44 | N=C(NN=Cc1ccc(N2CCOCC2)cc1)NN=Cc1ccc(N2CCOCC2)cc1 [Compound 33, 2,2’-Bis[(4-morpholinophenyl)methylene]carbonimidic Dihydrazide Hydrochloride] | 6.45 |  |
| 4.02 | Cl.N#Cc1cc(/C=N/NC(=N)N/N=C/c2ccc(OC(F)(F)F)cc2)ccc1F [Compound 77, N'-((E)-3-cyano-4-fluorobenzylidene)-2-((E)-4-(trifluoromethoxy)benzylidene)hydrazine-1-carboximidhydrazide Hydrochloride] | 6.76 | half-life at 1 μM ([2]; mouse, liver microsomes, pH 7.4): 4.66 h |
| 3.09 | N=C(N/N=C/c1cccc(-c2ccccc2)c1)N/N=C/c1cccc(-c2ccccc2)c1 [Compound 52, (E)-N'-((E)-[1,1'-biphenyl]-3-ylmethylene)-2-([1,1'-biphenyl]-3-ylmethylene)hydrazine-1-carboximidhydrazide Hydrochloride] | 7.57 |  |
| 4.44 | C#CCOc1ccc(/C=N/NC(=N)N/N=C/c2ccc(C(=O)c3ccccc3)cc2)cc1 [Compound 86, N'-((E)-4-benzoylbenzylidene)-2-((E)-4-(prop-2-yn-1-yloxy)benzylidene)hydrazine-1-carboximidhydrazide Hydrochloride] |  |  |
| 3.84 | N=C(N/N=C/c1ccc(Oc2ccccc2)cc1)N/N=C/c1ccc(Oc2ccccc2)cc1 [Compound 57, N',2-bis((E)-4-phenoxybenzylidene)hydrazine-1-carboximidhydrazide Hydrochloride] | 7.07 |  |
| 5.71 | N=C(NN=Cc1ccc([N+](=O)[O-])cc1)NN=Cc1ccc([N+](=O)[O-])cc1 [Compound 27, 2,2’-Bis[(4-nitrophenyl)methylene]carbonimidic Dihydrazide Hydrochloride] |  |  |
| 2.7 | COc1cc(OC)c(CC=NNC(=N)NN=CCc2cc(Cl)c(OC)cc2OC)cc1Cl [Compound 37, 2,2’-Bis[(2,4-dimethoxy-5-chlorophenyl)ethylidene]carbonimidic Dihydrazide Hydrochloride] |  |  |
| 2.5 | N=C(N/N=C/c1ccc2ccccc2n1)N/N=C/c1ccc2ccccc2n1 [Compound 62, (E)-N'-((E)-quinolin-2-ylmethylene)-2-(quinolin-2-ylmethylene)hydrazine-1-carboximidhydrazide Hydrochloride] | 7.49 |  |
| 4.63 | N=C(NN=Cc1ccc(OC(F)F)cc1)NN=Cc1ccc(OC(F)F)cc1 [Compound 18, 2,2’-Bis[(4-difluoromethoxyphenyl)methylene]carbonimidic Dihydrazide Hydrochloride] | 5.12 |  |
| 4.51 | N=C(N/N=C/c1ccc(Oc2ccc(F)cc2)cc1)N/N=C/c1ccc(Oc2ccc(F)cc2)cc1 [Compound 58, N',2-bis((E)-4-(4-fluorophenoxy)benzylidene)hydrazine-1-carboximidhydrazide Hydrochloride] | 8.59 |  |
| 3.31 | N=C(NN=Cc1ccc(OC(F)(F)F)cc1)NN=Cc1ccc(OC(F)(F)F)cc1 [Compound 16, 2,2’-Bis[(4-trifluoromethoxyphenyl)methylene]carbonimidic Dihydrazide Hydrochloride] | 8.06 |  |
| 2.7 | N=C(N/N=C/c1ccc(Oc2ccc(Cl)cc2)cc1)N/N=C/c1ccc(Oc2ccc(Cl)cc2)cc1 [Compound 59, N',2-bis((E)-4-(4-chlorophenoxy)benzylidene)hydrazine-1-carboximidhydrazide Hydrochloride] | 5.52 |  |
| 2.01 | N=C(NN=CCc1ccc(OC(F)(F)F)cc1)NN=CCc1ccc(OC(F)(F)F)cc1 [Compound 17, 2,2’-Bis[(4-trifluoromethoxyphenyl)ethylidene]carbonimidic Dihydrazide Hydrochloride] | 4.91 |  |
| 0.65 | N=C(N/N=C/c1cnc2ccccc2c1)N/N=C/c1cnc2ccccc2c1 [Compound 63, (E)-N'-((E)-quinolin-3-ylmethylene)-2-(quinolin-3-ylmethylene)hydrazine-1-carboximidhydrazide Hydrochloride] |  |  |
| 1.66 | Cl.N#Cc1cccc(C=NNC(=N)NN=Cc2cccc(C#N)c2)c1 [Compound 21, 2,2’-Bis[(3-cyanophenyl)methylene]carbonimidic Dihydrazide Hydrochloride] | 4.04 | Microsomal stability t1/2 [2]: 0.967 h |
| 3.3 | N=C(N/N=C/c1cccc([N+](=O)[O-])c1)N/N=C/c1cccc([N+](=O)[O-])c1 [Compound 49, N',2-bis((E)-3-nitrobenzylidene)hydrazine-1-carboximidhydrazide Hydrochloride] | 9.47 |  |
| 3.37 | N=C(N/N=C/c1ccc(-c2ccc(F)cc2)cc1)N/N=C/c1ccc(-c2ccc(F)cc2)cc1 [Compound 53, (E)-2-((4'-fluoro-[1,1'-biphenyl]-4-yl)methylene)-N'-((E)-(4'-fluoro-[1,1'-biphenyl]-4-yl)methylene)hydrazine-1-carboximidhydrazide Hydrochloride] |  |  |
| 1.12 | N#Cc1cccc(CC=NNC(=N)NN=CCc2cccc(C#N)c2)c1 [Compound 23, 2,2’-Bis[(3-cyanophenyl)ethylidene]carbonimidic Dihydrazide Hydrochloride] | 2.69 |  |
| 1.24 | N#Cc1cc(/C=N/NC(=N)N/N=C/c2ccc(Cl)c(C#N)c2)ccc1Cl [Compound 71, N',2-bis((E)-4-chloro-3-cyanobenzylidene)hydrazine-1-carboximidhydrazide Hydrochloride] |  |  |

| Structure (SMILES) | EC50 ([1]; Schistosoma mansoni) [µM] | EC50 (adult S. mansoni) [µM] | further results |
| --- | --- | --- | --- |
| Cl.N=C(NN=CCc1ccc(OC(F)F)cc1)NN=CCc1ccc(OC(F)F)cc1 [Compound 19, 2,2’-Bis[(4-difluoromethoxyphenyl)ethylidene]carbonimidic Dihydrazide Hydrochloride] | 2.79 | 2.78 | Tolerability in mice (S. mansoni): well tolerated; Mean number of worms (SD) (S. mansoni): 28.3 (10.6) |
| Cl.N#Cc1cc(C=NNC(=N)NN=Cc2ccc(F)c(C#N)c2)ccc1F [Compound 1, 2,2’-Bis[(3-cyano-4-fluorophenyl)methylene]carbonimidic Dihydrazide Hydrochloride] | 1.25 | 5.46 | Tolerability in mice (S. mansoni): well tolerated; Mean number of worms (SD) (S. mansoni): 24.3 (4.3); Microsomal stability t1/2 [2]: 3.1 h; Antimalarial activity in vitro and in vivo (ranking) (P. falciparum D6 strain): most potent antimalarial activity in vitro and in vivo |
